Test results published in ChEMBL document CHEMBL4406880, “Design, synthesis, and bioactivity of dihydropyrimidine derivatives as kinesin spindle protein inhibitors” (Bioorg Med Chem, 2019).

Assays:
Format in all cases: functional
IGROV-1 = assay: Growth inhibition of human IGROV1 cells assessed as growth percentage at 10 uM incubated for 48 hrs by sulforhodamine B assay relative to control; settings: IGROV-1, 48 h, read-out: Activity
How it was run: (§1)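 NCI-60 one-dose screen. Cells in RPMI 1640 with 5% FBS and 2 mM L-glutamine, seeded at 5,000–40,000 cells/well according to doubling time, and preincubated overnight at 37 °C, 5% CO2. A time-zero plate was TCA-fixed at drug addition. Compound from DMSO stock, final 10 µM, 48 h; DMSO vehicle controls. Fixation with TCA, 10% final (16% for suspension cells). SRB stain, Tris solubilization, A515. Result given as % growth versus untreated cells.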

BT-549 = assay: Growth inhibition of human BT549 cells assessed as growth percentage at 10 uM incubated for 48 hrs by sulforhodamine B assay relative to control; settings: BT-549, 48 h, read-out: Activity
How it was run: (§2)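 NCI-60 one-dose screen: cells in RPMI 1640 with 5% FBS and 2 mM L-glutamine, plated at 5,000–40,000 cells/well and preincubated 24 h at 37 °C, 5% CO2. Compound is added from a DMSO stock to a final 10 µM and incubated 48 h. Cells are TCA-fixed and stained with sulforhodamine B, read at 515 nm. Output is % growth versus untreated control, with a time-zero plate.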

786-0 = assay: Growth inhibition of human 786-0 cells assessed as growth percentage at 10 uM incubated for 48 hrs by sulforhodamine B assay relative to control; settings: 786-0, 48 h, read-out: Activity; how it was run: as §2
HOP-62 = assay: Growth inhibition of human HOP62 cells assessed as growth percentage at 10 uM incubated for 48 hrs by sulforhodamine B assay relative to control; settings: HOP-62, 48 h, read-out: Activity; how it was run: as §1
M14 = assay: Growth inhibition of human M14 cells assessed as growth percentage at 10 uM incubated for 48 hrs by sulforhodamine B assay relative to control; settings: M14, 48 h, read-out: Activity; how it was run: as §1
UO-31 = assay: Growth inhibition of human UO31 cells assessed as growth percentage at 10 uM incubated for 48 hrs by sulforhodamine B assay relative to control; settings: UO-31, 48 h, read-out: Activity
How it was run: (§3)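 NCI-60 single-dose screen. Cells were grown in RPMI 1640 with 5% FBS and 2 mM L-glutamine and plated at 5,000–40,000 cells/well. After an overnight preincubation at 37 °C in 5% CO2, compound was added at a final 10 µM from a DMSO stock, with DMSO/PBS controls. After 48 h, cells were TCA-fixed and stained with 0.4% SRB, and absorbance was read at 515 nm. Growth is given as a percentage of untreated control.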

NCI-H322M = assay: Growth inhibition of human NCI-H322M cells assessed as growth percentage at 10 uM incubated for 48 hrs by sulforhodamine B assay relative to control; settings: read-out: Activity; how it was run: as §1
SNB-19 = assay: Growth inhibition of human SNB19 cells assessed as growth percentage at 10 uM incubated for 48 hrs by sulforhodamine B assay relative to control; settings: SNB-19, 48 h, read-out: Activity; how it was run: as §3
ACHN = assay: Growth inhibition of human ACHN cells assessed as growth percentage at 10 uM incubated for 48 hrs by sulforhodamine B assay relative to control; settings: read-out: Activity; how it was run: as §2
SF-539 = assay: Growth inhibition of human SF539 cells assessed as growth percentage at 10 uM incubated for 48 hrs by sulforhodamine B assay relative to control; settings: SF-539, 48 h, read-out: Activity; how it was run: as §3
MCF7 = assay: Growth inhibition of human MCF7 cells assessed as growth percentage at 10 uM incubated for 48 hrs by sulforhodamine B assay relative to control; settings: MCF7, 48 h, read-out: Activity; how it was run: as §1
RPMI-8226 = assay: Growth inhibition of human RPMI8226 cells assessed as growth percentage at 10 uM incubated for 48 hrs by sulforhodamine B assay relative to control; settings: RPMI-8226, 48 h, read-out: Activity; how it was run: as §3
PC-3 = assay: Growth inhibition of human PC3 cells assessed as growth percentage at 10 uM incubated for 48 hrs by sulforhodamine B assay relative to control; settings: PC-3, 48 h, read-out: Activity; how it was run: as §3
MOLT-4 = assay: Growth inhibition of human MOLT4 cells assessed as growth percentage at 10 uM incubated for 48 hrs by sulforhodamine B assay relative to control; settings: MOLT-4, 48 h, read-out: Activity; how it was run: as §1
NCI-H460 = assay: Growth inhibition of human NCI-H460 cells assessed as growth percentage at 10 uM incubated for 48 hrs by sulforhodamine B assay relative to control; settings: NCI-H460, 48 h, read-out: Activity; how it was run: as §1
T47D = assay: Growth inhibition of human T47D cells assessed as growth percentage at 10 uM incubated for 48 hrs by sulforhodamine B assay relative to control; settings: read-out: Activity; how it was run: as §3
SR = assay: Growth inhibition of human SR cells assessed as growth percentage at 10 uM incubated for 48 hrs by sulforhodamine B assay relative to control; settings: read-out: Activity; how it was run: as §3
TK-10 = assay: Growth inhibition of human TK10 cells assessed as growth percentage at 10 uM incubated for 48 hrs by sulforhodamine B assay relative to control; settings: TK-10, 48 h, read-out: Activity; how it was run: as §3
NCI-H226 = assay: Growth inhibition of human NCI-H226 cells assessed as growth percentage at 10 uM incubated for 48 hrs by sulforhodamine B assay relative to control; settings: NCI-H226, 48 h, read-out: Activity; how it was run: as §1
CCRF-CEM = assay: Growth inhibition of human CCRF-CEM cells assessed as growth percentage at 10 uM incubated for 48 hrs by sulforhodamine B assay relative to control; settings: read-out: Activity; how it was run: as §2
Hs-578T = assay: Growth inhibition of human Hs 578T cells assessed as growth percentage at 10 uM incubated for 48 hrs by sulforhodamine B assay relative to control; settings: read-out: Activity; how it was run: as §1
NCI-H522 = assay: Growth inhibition of human NCI-H522 cells assessed as growth percentage at 10 uM incubated for 48 hrs by sulforhodamine B assay relative to control; settings: NCI-H522, 48 h, read-out: Activity; how it was run: as §1
SK-OV-3 = assay: Growth inhibition of human SKOV3 cells assessed as growth percentage at 10 uM incubated for 48 hrs by sulforhodamine B assay relative to control; settings: SK-OV-3, 48 h, read-out: Activity; how it was run: as §3
EKVX = assay: Growth inhibition of human EKVX cells assessed as growth percentage at 10 uM incubated for 48 hrs by sulforhodamine B assay relative to control; settings: read-out: Activity; how it was run: as §2
MDA-MB-435 = assay: Growth inhibition of human MDA-MB-435 cells assessed as growth percentage at 10 uM incubated for 48 hrs by sulforhodamine B assay relative to control; settings: MDA-MB-435, 48 h, read-out: Activity; how it was run: as §1
MDA-MB-468 = assay: Growth inhibition of human MDA-MB-468 cells assessed as growth percentage at 10 uM incubated for 48 hrs by sulforhodamine B assay relative to control; settings: MDA-MB-468, 48 h, read-out: Activity; how it was run: as §1
SNB-75 = assay: Growth inhibition of human SNB75 cells assessed as growth percentage at 10 uM incubated for 48 hrs by sulforhodamine B assay relative to control; settings: SNB-75, 48 h, read-out: Activity; how it was run: as §3

| SMILES | growth at 10 µM (IGROV-1) [%] | growth at 10 µM (BT-549) [%] | growth at 10 µM (786-0) [%] | growth at 10 µM (HOP-62) [%] | growth at 10 µM (M14) [%] | growth at 10 µM (UO-31) [%] | growth at 10 µM (NCI-H322M) [%] | growth at 10 µM (SNB-19) [%] | growth at 10 µM (ACHN) [%] | growth at 10 µM (SF-539) [%] | growth at 10 µM (MCF7) [%] | growth at 10 µM (RPMI-8226) [%] | growth at 10 µM (PC-3) [%] | growth at 10 µM (MOLT-4) [%] | growth at 10 µM (NCI-H460) [%] | growth at 10 µM (T47D) [%] | growth at 10 µM (TK-10) [%] | growth at 10 µM (NCI-H226) [%] | growth at 10 µM (Hs-578T) [%] | growth at 10 µM (NCI-H522) [%] | other results |
| --- | --- | --- | --- | --- | --- | --- | --- | --- | --- | --- | --- | --- | --- | --- | --- | --- | --- | --- | --- | --- | --- |
| CC1=C(C(=O)OCc2ccccc2)C(c2ccc3c(c2)OCO3)n2c(nc3ccccc32)N1 (racemic) | 36 to 41.4 | 44 to 50.5 | 31 to 43.1 | 36 to 44.2 | 28.1 to 35 | 28 to 51.1 | 47 to 55 | 33 to 41.6 | 36 to 38.4 | 9.94 to 21 | 9 to 20.6 | 39.9 | 35 to 41.1 | 37.1 to 41 | 6.62 to 8 | 31 to 40.9 | 64 to 65.6 | 58 to 58.2 | 0.75 to 14 | 8 to 26.3 | growth at 10 µM (SR): 9.81 to 43%; growth at 10 µM (CCRF-CEM): 24.9 to 31%; growth at 10 µM (SK-OV-3): 27 to 41.7%; growth at 10 µM (EKVX): 42 to 64.4% |
| CC(=O)N1C(=S)NC(C)=C(C(=O)OCc2ccccc2)C1c1ccc2c(c1)OCO2 (racemic) | 98 | 88.8 | 96.8 | 75.5 | 54 | 85.4 | 101 | 87.8 | 95.5 | 84.2 | 92.1 | 54.8 | 81.3 | 58.7 | 77.9 | 58.1 | 100 | 96.3 | 76.8 | 75.7 | growth at 10 µM (MDA-MB-435): 60.1%; growth at 10 µM (MDA-MB-468): 78.9%; growth at 10 µM (SNB-75): 80.4%; growth at 10 µM (SK-OV-3): 79.2%; growth at 10 µM (EKVX): 96.8% |
